In ChEMBL document CHEMBL1121412, “Synthesis and anticancer activity of nitrosourea derivatives of phensuximide” (1980) one finds Ratio, T/C and T-C data, which are given here for six compounds.

In test [1] the test system is Mus musculus. The test can be described thus: Toxicity against mouse L1210 Leukemia as number of animals survived/number of animals treated at the Optimal dose of 50 mg/kg; 6/6, dose range ip 400-12.5 mg/kg. Type of test: functional. Particulars: route intraperitoneal.
The subject of test [2] is Mus musculus. The test can be described thus: Tested for cures, represents a 30-day survival, ratio of treated and control was reported; dose range ip 400-12.5 mg/kg. The format is functional.
In test [3] the test system is Mus musculus. The experiment in a line: Animal weight difference at the Optimal dose of 50 mg/kg against mouse L1210 Leukemia; dose range ip 400-12.5 mg/kg. The following applies: route intraperitoneal.
The test system of test [4] is Mus musculus. The experiment in a line: Animal weight difference at the Optimal dose of 100 mg/kg against mouse L1210 Leukemia; dose range ip 200-12.5 mg/kg. Type of test: functional. Particulars: route intraperitoneal.
The subject of test [5] is Mus musculus. The test can be described thus: Toxicity against mouse L1210 Leukemia as number of animals survived/number of animals treated at the Optimal dose of 200 mg/kg; 6/6, dose range ip 200-12.5 mg/kg. Particulars: route intraperitoneal. Type of test: functional.
Test [6] concerns Mus musculus. The experiment in a line: Tested for cures, represents a 30-day survival, ratio of treated and control was reported; dose range ip 200-12.5 mg/kg. The format is functional.
Test [7] deals with Mus musculus. The test can be described thus: Toxicity against Ependymoblastoma Tumor number of animals survived/number of animals treated at the Optimal dose of 12.0 mg/kg; dose range 12-0.75 mg/kg. The format is functional. Summed up:
(§1)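 Mouse ependymoblastoma implanted intracerebrally to test CNS antitumour activity. Groups of 10 mice were dosed on days 1-5 over the stated dose range. Toxicity is scored as survivors on day 5 after the first injection. Activity is given as % T/C at the optimum dose, and a cure is defined as 30-day survival.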

Test [8] deals with Mus musculus. The experiment in a line: Animal weight difference at the Optimal dose of 12.0 mg/kg against Ependymoblastoma Tumor; dose range 12-0.75 mg/kg. Type of test: functional.
In test [9] the test system is Mus musculus. The experiment in a line: Tested for cures, represents a 30-day survival, ratio of treated and control against Ependymoblastoma Tumor was reported; dose range 12-0.75 mg/kg. Type of test: functional. The method in brief:
as §1

Test [10] deals with Mus musculus. The test can be described thus: Tested for cures, represents a 30-day survival, ratio of treated and control was reported; dose range ip 50-6.25 mg/kg. The format is functional.
Test [11] deals with Mus musculus. The experiment in a line: Animal weight difference at the Optimal dose of 25 mg/kg against mouse L1210 Leukemia; dose range ip 50-6.25 mg/kg. Particulars: route intraperitoneal.
In test [12] the test system is Mus musculus. The test can be described thus: Toxicity against mouse L1210 Leukemia as number of animals survived/number of animals treated at the Optimal dose of 25 mg/kg; 6/6, dose range ip 50-6.25 mg/kg. Particulars: route intraperitoneal.
Test [13] relates to Mus musculus. The test can be described thus: Tested for cures, represents a 30-day survival, ratio of treated and control against Ependymoblastoma Tumor was reported; dose range 16-2 mg/kg. Type of test: functional. The method in brief:
as §1

Test [14] concerns Mus musculus. The test can be described thus: Animal weight difference at the Optimal dose of 16.0 mg/kg against Ependymoblastoma Tumor; dose range 16-2 mg/kg.
Test [15] deals with Mus musculus. The test can be described thus: Toxicity against Ependymoblastoma Tumor number of animals survived/number of animals treated at the Optimal dose of 16.0 mg/kg; dose range 16-2 mg/kg.
The test system of test [16] is Mus musculus. The experiment in a line: Toxicity against mouse L1210 Leukemia as number of animals survived/number of animals treated at the Optimal dose of 100 mg/kg; 6/6, dose range ip 200-12.5 mg/kg. The format is functional. The following applies: route intraperitoneal.
Test [17] deals with Mus musculus. The test can be described thus: Toxicity against mouse L1210 Leukemia as number of animals survived/number of animals treated at the Optimal dose of 200 mg/kg; 5/6, dose range ip 400-12.5 mg/kg. Particulars: route intraperitoneal. Type of test: functional.
For test [18], the system named is Mus musculus. The experiment in a line: Animal weight difference at the Optimal dose of 200 mg/kg against mouse L1210 Leukemia; dose range ip 400-12.5 mg/kg. The following applies: route intraperitoneal. Type of test: functional.
The test system of test [19] is L1210 leukemia (Mus musculus). The experiment in a line: Tested for cures, represents a 30-day survival, ratio of treated and control against L1210 leukemia was reported; dose range ip 400-12.5 mg/kg.

In the case of `CCCN(N=O)C(=O)Nc1ccc(C2CC(=O)N(C)C2=O)cc1` (stereo unspecified), the Ratio with Mus musculus [1] worked out at 6. Besides, in the test on Mus musculus [2], the T/C (as a rule, the ratio of treated to control) is listed as 109%. The compound further registered a T-C with Mus musculus [3] of 0.8 g.
In the test on Mus musculus [4], `CCN(N=O)C(=O)Nc1ccc(C2CC(=O)N(C)C2=O)cc1` (stereo unspecified) gave a T-C of -3.8 g. Also, in the test with Mus musculus [5], the Ratio came to 6. In addition, the T/C with Mus musculus [6] worked out at 126%.
Take `CN1C(=O)CC(c2ccc(NC(=O)N(CCCl)N=O)cc2)C1=O` (stereo unspecified): the Ratio in the test on Mus musculus [7] is on record as 9; with Mus musculus [12], 6. In addition, the T-C with Mus musculus [8] is -3.8 g; with Mus musculus [11], -4.6 g. Further, the T/C is listed as 240% in the test with Mus musculus [9] and 196% in the test on Mus musculus [10].
`O=NN(CCCl)C(=O)NCCCl` [CARMUSTINE]: the T/C in the test with Mus musculus [13] amounted to 300%. The same compound displayed a T-C with Mus musculus [14] of -3.4 g. Moreover, the Ratio in the test on Mus musculus [15] came out at 10.
`CN(N=O)C(=O)Nc1ccc(C2CC(=O)N(C)C2=O)cc1` (stereo unspecified): the Ratio in the test with Mus musculus [16] came to 6. In addition, the T-C in the test on Mus musculus [4] is -1.2 g. Moreover, in the test with Mus musculus [6], the T/C worked out at 127%.
For the compound `CCCCN(N=O)C(=O)Nc1ccc(C2CC(=O)N(C)C2=O)cc1` (stereo unspecified), the Ratio in the test with Mus musculus [17] is reported as 5. This compound gave a T-C in the test on Mus musculus [18] of -2.8 g. Further, the T/C in test [19] is on record as 120%.
